{"data": "Assay results of several laboratories"}
{"Compound": "Cc1nc(NC(=O)N2CCC[C@H]2C(N)=O)sc1-c1ccnc(C(C)(C)C(F)(F)F)c1", "host": "human", "matrix": "plasma", "route": "oral", "dose": "350 mg", "notes": "patients", "Tmax [h]": 1.77}
{"Compound": "C[C@@]1(c2cc(NC(=O)c3ccc(C#N)cn3)ccc2F)C=CSC(N)=N1", "host": "human", "matrix": "plasma", "route": "oral", "dose": "3 mg", "notes": "single dose", "Tmax [h]": 1.25}
{"Compound": "c1cnc2ccc(Nc3nc(NC4CC4)c4nc[nH]c4n3)cc2c1", "host": "human", "matrix": "plasma", "route": "oral", "dose": "50 mg/m²", "notes": "patients", "Tmax [h]": 5}
{"Compound": "C=CC(=O)N(C)CCOc1c(N)ncnc1-c1cc(F)cc(NC(=O)c2ccc(C3CC3)cc2F)c1C", "host": "human", "matrix": "blood", "route": "oral", "dose": "5 mg", "notes": "single dose, healthy volunteers", "Tmax [h]": 0.52}
{"Compound": "C#C[C@]1(COP(=O)(O)OP(=O)(O)OP(=O)(O)O)O[C@@H](n2cnc3c(N)nc(F)nc32)C[C@@H]1O", "host": "human", "matrix": "plasma", "route": "oral", "dose": "5 mg", "notes": "single dose", "Tmax [h]": 9}
{"Compound": "Cn1cc(-c2ccc(S(=O)(=O)[C@@H]3C[C@@H](C(=O)NC4(C#N)CC4)N(C(=O)C4(C(F)(F)F)CC4)C3)c(C(F)(F)F)c2)cn1", "host": "human", "matrix": "plasma", "route": "oral", "dose": "100 mg", "notes": "single dose, fasted, healthy volunteers", "Tmax [h]": 4}
{"Compound": "CC(C)(Sc1ccncc1-c1ccc(C#N)c2ccccc12)C(=O)O", "host": "male human", "matrix": "plasma", "route": "oral", "dose": "1 mg", "notes": "multiple doses, once daily", "Tmax [h]": 0.5}
{"Compound": "CC(C)(O)c1ccccc1-c1ccc2[nH]c(/C=C/c3ccc(C(F)(F)F)cc3)nc2c1", "host": "male human", "matrix": "plasma", "route": "oral", "dose": "225 mg", "notes": "single dose, fasted", "Tmax [h]": 2.02}
{"Compound": "CCc1nc2c(C)cc(N3CCN(CC(=O)N4CC(O)C4)CC3)cn2c1N(C)c1nc(-c2ccc(F)cc2)c(C#N)s1", "host": "human", "matrix": "plasma", "route": "oral", "dose": "20 mg", "notes": "fed, healthy volunteers", "Tmax [h]": 1}
{"Compound": "COc1cc(N2CCC(N3CCN(C)CC3)CC2)ccc1Nc1ncnc(Nc2ccccc2S(=O)(=O)C(C)C)n1", "host": "human", "matrix": "plasma", "route": "oral", "dose": "125 mg", "notes": "multiple doses, patients", "Tmax [h]": 2.97}
{"Compound": "CCc1nc(C(N)=O)c(Nc2ccc(N3CCC(N4CCN(C)CC4)CC3)c(OC)c2)nc1NC1CCOCC1", "host": "human", "matrix": "plasma", "route": "oral", "dose": "80 mg", "notes": "multiple doses, patients", "Tmax [h]": 4.03}
{"Compound": "CO[C@@H]1[C@H](OC(=O)N2CC(CCN3CCOCC3)C2)CC[C@]2(CO2)[C@H]1[C@@]1(C)O[C@@H]1CC=C(C)C", "host": "human", "matrix": "plasma", "route": "subcutaneous", "dose": "3.6 mg", "notes": "single dose, healthy volunteers", "Tmax [h]": 0.25}
{"Compound": "COc1ccc([C@@H]2CN(C(=O)[C@@H](O)CO)C[C@@]2(C)[C@@H](C)O)cc1OC1CN(c2ccc(C)cn2)C1", "host": "human", "matrix": "plasma", "route": "oral", "dose": "20 mg", "notes": "single dose, healthy volunteers", "Tmax [h]": 1.5}
{"Compound": "CS(=O)(=O)CCC#N", "host": "human", "matrix": "plasma", "route": "oral", "dose": "100 mg", "notes": "single dose, fasted", "Tmax [h]": 2}
{"Compound": "CCO[C@H]1CCN(Cc2c(OC)cc(C)c3[nH]ccc23)[C@H](c2ccc(C(=O)O)cc2)C1", "host": "human", "matrix": "plasma", "route": "oral", "dose": "25 mg", "notes": "multiple doses, twice daily, patients", "Tmax [h]": 2}
{"Compound": "NS(=O)(=O)NCCNc1nonc1C(=NO)Nc1ccc(F)c(Br)c1", "host": "human", "matrix": "plasma", "route": "oral", "dose": "50 mg", "notes": "multiple doses, once daily, steady state, patients", "Tmax [h]": 2}
{"Compound": "CC(C)n1cc(C#N)c2cc(-n3cc(C(=O)O)cn3)ccc21", "host": "human", "matrix": "plasma", "route": "oral", "dose": "600 mg", "notes": "multiple doses, once daily, steady state", "Tmax [h]": 3.5}
{"Compound": "C[C@@H](Nc1cc(F)cc(F)c1)c1cc(C(=O)N(C)C)cc2c(=O)cc(N3CCOCC3)oc12", "host": "human", "matrix": "plasma", "route": "oral", "dose": "60 mg", "notes": "single dose, patients", "Tmax [h]": 1.27}
